Laboratory results as given in ChEMBL document CHEMBL1629436, “Synthesis and biological evaluation of new camptothecin derivatives obtained by modification of position 20” (Bioorg Med Chem, 2010).
Activity calls are given as the source filed them. The calls are words filed in the database; no cut-off is given here.

Columns and labels:
Bos taurus = species on record: Bos taurus; test: Inhibition of calf thymus topoisomerase 1-mediated relaxation of supercoiled pBR322 at 100 uM after 60 mins using ethidium bromide staining by agarose gel electrophoresis
Procedure, shortened: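 Supercoiled pBR322 (0.25 µg) with 2 U calf thymus topoisomerase I and test compound, 60 min at 37 °C in 20 µl reaction buffer. Stopped with SDS/bromophenol blue/glycerol plus 50 µg/mL proteinase K, 30 min at 37 °C. Run on 1% agarose at room temperature, stained with ethidium bromide 1 µg/mL in TAE, imaged under UV.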

B3 [1] = test: Induction apoptosis in mouse B3 cells assessed as ROS production at 10 uM/L using DCFH-DA by flow cytometry relative to control; type: functional, cell-based
Procedure, shortened: (§1)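 Transgenic mouse cells exposed to compound at 10 µmol/L. ROS generation was measured by flow cytometry using the probe DCFH-DA.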

yA7 [2] = test: Cytotoxicity against mouse yA7 cells after 24 to 96 hrs by MTS assay; type: functional, cell-based
Procedure, shortened: (§2)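 Mouse transgenic lines plated at 10^3 cells/well and left 24 h to attach. Drugs diluted in medium were added for 24 or 96 h. CellTiter 96 AQueous One (MTS) reagent was then added for 1 h at 37 °C, with absorbance read at 490 nm. Each condition was run in quintuplicate, and cytotoxicity was expressed as percent of controls.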

HeLa = test: Cytotoxicity against human HeLa cells after 72 hrs by trypan blue assay; type: functional, cell-based
Procedure, shortened: (§3)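 A-431, HeLa and HL-60 cells at 4×10^4 per well, incubated 24 h. HeLa and A-431 then received fresh medium. Graded compound concentrations were added for a further 72 h at 37 °C, 5% CO2. Viability was counted by Trypan blue exclusion. IC50 is the concentration giving 50% reduction in cell number versus control: ≥3 independent experiments, triplicate samples, mean ± SD.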

yD1 = test: Induction apoptosis in mouse yD1 cells assessed as ROS production at 10 uM/L using DCFH-DA by flow cytometry relative to control; type: functional, cell-based; procedure, shortened: as §1
B3 [3] = test: Cytotoxicity against mouse B3 cells after 24 to 96 hrs by MTS assay; type: functional, cell-based; procedure, shortened: as §2
Mus musculus [4] = species on record: Mus musculus; test: Cytotoxicity against mouse betaD10 cells after 24 to 96 hrs by MTS assay; type: functional, cell-based; procedure, shortened: as §2
A2B1 = test: Cytotoxicity against mouse A2B1 cells after 24 to 96 hrs by MTS assay; type: functional, cell-based; procedure, shortened: as §2
Craf/Cmyc [5] = test: Cytotoxicity against mouse Craf/Cmyc cells after 24 to 96 hrs by MTS assay; type: functional, cell-based; procedure, shortened: as §2
yB8 [6] = test: Cytotoxicity against mouse yB8 cells after 24 to 96 hrs by MTS assay; type: functional, cell-based; procedure, shortened: as §2
[7] = target: DNA topoisomerase 2-alpha (Homo sapiens) (UniProt P11388); test: Inhibition of human recombinant topoisomerase 2alpha-mediated relaxation of supercoiled pBR322 at up to 100 uM after 60 mins using ethidium bromide staining by agarose gel electrophoresis
DNA topoisomerase 2-alpha (Homo sapiens), sequence (P11388 whole entry): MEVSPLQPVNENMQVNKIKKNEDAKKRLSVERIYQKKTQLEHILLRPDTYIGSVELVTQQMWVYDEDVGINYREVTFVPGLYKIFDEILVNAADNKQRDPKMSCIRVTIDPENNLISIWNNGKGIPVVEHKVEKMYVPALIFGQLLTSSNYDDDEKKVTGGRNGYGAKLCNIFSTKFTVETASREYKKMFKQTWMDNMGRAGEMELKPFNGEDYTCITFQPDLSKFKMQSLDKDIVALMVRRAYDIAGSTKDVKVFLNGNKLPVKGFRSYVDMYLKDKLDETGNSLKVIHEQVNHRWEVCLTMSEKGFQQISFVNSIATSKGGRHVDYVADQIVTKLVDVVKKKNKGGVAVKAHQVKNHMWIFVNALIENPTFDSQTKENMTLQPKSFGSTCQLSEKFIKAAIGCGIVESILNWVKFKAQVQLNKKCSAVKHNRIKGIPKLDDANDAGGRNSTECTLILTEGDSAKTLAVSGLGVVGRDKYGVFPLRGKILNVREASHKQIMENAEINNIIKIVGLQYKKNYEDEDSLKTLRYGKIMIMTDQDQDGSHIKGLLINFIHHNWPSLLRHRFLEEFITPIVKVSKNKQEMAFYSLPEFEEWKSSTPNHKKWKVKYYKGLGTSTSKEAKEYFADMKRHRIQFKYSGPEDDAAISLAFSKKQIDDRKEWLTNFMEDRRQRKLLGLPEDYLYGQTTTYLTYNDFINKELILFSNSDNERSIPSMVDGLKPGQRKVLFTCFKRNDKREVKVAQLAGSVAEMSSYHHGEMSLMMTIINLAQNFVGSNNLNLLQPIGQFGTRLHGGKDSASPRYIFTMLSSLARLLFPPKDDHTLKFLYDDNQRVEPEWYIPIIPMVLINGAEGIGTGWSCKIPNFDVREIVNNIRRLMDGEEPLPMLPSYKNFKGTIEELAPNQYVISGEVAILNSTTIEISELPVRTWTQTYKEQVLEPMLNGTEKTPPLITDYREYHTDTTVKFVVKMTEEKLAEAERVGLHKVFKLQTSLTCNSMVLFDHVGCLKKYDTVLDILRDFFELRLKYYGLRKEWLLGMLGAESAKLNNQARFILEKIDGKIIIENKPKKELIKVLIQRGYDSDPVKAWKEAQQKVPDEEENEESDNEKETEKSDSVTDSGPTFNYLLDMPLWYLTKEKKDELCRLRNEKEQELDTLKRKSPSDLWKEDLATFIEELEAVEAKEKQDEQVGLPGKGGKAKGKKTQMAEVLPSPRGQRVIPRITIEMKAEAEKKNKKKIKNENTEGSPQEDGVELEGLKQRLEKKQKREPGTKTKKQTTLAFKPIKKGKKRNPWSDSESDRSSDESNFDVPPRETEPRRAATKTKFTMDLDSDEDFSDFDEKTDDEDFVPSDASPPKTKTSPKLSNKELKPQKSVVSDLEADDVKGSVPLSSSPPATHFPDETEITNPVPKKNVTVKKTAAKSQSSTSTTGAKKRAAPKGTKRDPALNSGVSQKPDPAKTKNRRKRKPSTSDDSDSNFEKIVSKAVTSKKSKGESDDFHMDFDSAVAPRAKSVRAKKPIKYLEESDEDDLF
Procedure, shortened: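 Supercoiled pBR322 (0.25 µg) with 1 U human recombinant topoisomerase IIα and test compound, 60 min at 37 °C in 20 µl reaction buffer. Stopped with SDS/bromophenol blue/glycerol plus 50 µg/mL proteinase K, 30 min at 37 °C. Separated on 1% agarose at room temperature, ethidium bromide stained (1 µg/mL, TAE), UV-visualized.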

yD12 [8] = test: Cytotoxicity against mouse yD12 cells after 24 to 96 hrs by MTS assay; type: functional, cell-based; procedure, shortened: as §2
A2C12 [9] = test: Cytotoxicity against mouse A2C12 cells after 24 to 96 hrs by MTS assay; type: functional, cell-based; procedure, shortened: as §2
A-431 = test: Cytotoxicity against human A431 cells after 72 hrs by trypan blue assay; type: functional, cell-based; settings: A-431, 72 h; procedure, shortened: as §3
Craf/Cmyc [10] = test: Induction apoptosis in mouse Craf/Cmyc cells assessed as ROS production at 10 uM/L using DCFH-DA by flow cytometry relative to control; type: functional, cell-based; procedure, shortened: as §1
A2C12 [11] = test: Induction apoptosis in mouse A2C12 cells assessed as ROS production at 10 uM/L using DCFH-DA by flow cytometry relative to control; type: functional, cell-based; procedure, shortened: as §1
yA3 [12] = test: Induction apoptosis in mouse yA3 cells assessed as ROS production at 10 uM/L using DCFH-DA by flow cytometry relative to control; type: functional, cell-based; procedure, shortened: as §1
Mus musculus [13] = species on record: Mus musculus; test: Cytotoxicity against mouse betaD5 cells after 24 to 96 hrs by MTS assay; type: functional, cell-based; procedure, shortened: as §2
HL-60 = test: Cytotoxicity against human HL60 cells after 72 hrs by trypan blue assay; type: functional, cell-based; settings: HL-60, 72 h; procedure, shortened: as §3
Nucleic Acid = test: Binding affinity to salmon testes DNA by linear flow dichroism analysis; type: nucleic-acid assay; settings: Salmonidae
Procedure, shortened: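 Salmon testes DNA (1.9 × 10^-3 M) in ETN buffer (10 mM Tris, 10 mM NaCl, 1 mM EDTA, pH 7). Linear dichroism spectra were recorded at 25 °C over a range of [drug]/[DNA] ratios on a spectropolarimeter converted for LD.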

Mus musculus [14] = species on record: Mus musculus; test: Induction apoptosis in mouse betaD5 cells assessed as ROS production at 10 uM/L using DCFH-DA by flow cytometry relative to control; type: functional, cell-based; procedure, shortened: as §1
yA3 [15] = test: Cytotoxicity against mouse yA3 cells after 24 to 96 hrs by MTS assay; type: functional, cell-based; procedure, shortened: as §2
[16] = Induction apoptosis in mouse Craf/Cmyc cells assessed as relative caspase activity at 10 uM/L after 2 hrs by rhodamine 110 fluorescence assay; type: functional
Procedure, shortened: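 Cells were pretreated with compound (10 µmol/L) for 2 h. The cell-permeable caspase substrate (Asp)2-rhodamine 110 (10 µmol/L) was then added for 2 h more. Caspase cleavage releases fluorescent rhodamine 110, and the read-out was mean fluorescence.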

HUVEC [17] = test: Antiangiogenic activity in HUVEC cocultured with human PaSMC assessed as reduction of total tube length at 125 nM after 72 hrs; type: functional; design: scale not given: the % may be the effect or the level left
Procedure, shortened: (§4)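 Primary HUVEC (passage 5, retrovirally labelled with RFP) and pulmonary artery vSMC (passage 5) co-seeded at 5×10^4 PaSMC plus 10×10^3 HUVEC per well in EGM-2, briefly spun at 200 g, attached 3 h. Compounds were then added at final 2–200 nM, two replicates per concentration. Networks formed over 72 h at 37 °C, 5% CO2, followed by automated imaging and image analysis of tube formation.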

Mus musculus [18] = species on record: Mus musculus; test: Induction apoptosis in mouse betaD10 cells assessed as ROS production at 10 uM/L using DCFH-DA by flow cytometry relative to control; type: functional, cell-based; procedure, shortened: as §1
yD12 [19] = test: Induction apoptosis in mouse yD12 cells assessed as ROS production at 10 uM/L using DCFH-DA by flow cytometry relative to control; type: functional, cell-based; procedure, shortened: as §1
yB8 [20] = test: Induction apoptosis in mouse yB8 cells assessed as ROS production at 10 uM/L using DCFH-DA by flow cytometry relative to control; type: functional, cell-based; procedure, shortened: as §1
yA7 [21] = test: Induction apoptosis in mouse yA7 cells assessed as ROS production at 10 uM/L using DCFH-DA by flow cytometry relative to control; type: functional, cell-based; procedure, shortened: as §1
HUVEC [22] = test: Antiangiogenic activity in HUVEC cocultured with human PaSMC assessed as morphological changes up to 200 nM after 72 hrs; type: functional, cell-based; procedure, shortened: as §4

Row | SMILES | Activity (Bos taurus) | Activity (B3 [1]) | Activity (yA7 [2]) | IC50 (HeLa) [nM] | Activity (yD1) | Activity (B3 [3]) | Activity (Mus musculus [4]) | Activity (A2B1) | Activity (Craf/Cmyc [5]) | Activity (yB8 [6]) | Activity [7] | Activity (yD12 [8]) | Activity (A2C12 [9]) | IC50 (A-431) [nM] | Activity (Craf/Cmyc [10]) | Activity (A2C12 [11]) | Activity (yA3 [12]) | Activity (Mus musculus [13]) | IC50 (HL-60) [nM] | Activity (Nucleic Acid) | other results
1 | CC[C@@]1(OC(=O)NCCNC(=O)CCCCCCCCC(=O)NCCNC(=O)O[C@]2(CC)C(=O)OCc3c2cc2n(c3=O)Cc3cc4ccccc4nc3-2)C(=O)OCc2c1cc1n(c2=O)Cc2cc3ccccc3nc2-1 | inactive | Active | Active | 300 | Active | Active | Active | Active | Active | Active | inactive | Active | Active | 80 | Active | Active | Active | Active | 420 | inactive | Activity (Mus musculus [14]): Active; Activity (yA3 [15]): Active; fold change (FC) [16]: 8
2 | CC[C@@]1(OC(=O)NCCNC(=O)CCCSSCCCC(=O)NCCNC(=O)O[C@]2(CC)C(=O)OCc3c2cc2n(c3=O)Cc3cc4ccccc4nc3-2)C(=O)OCc2c1cc1n(c2=O)Cc2cc3ccccc3nc2-1 | inactive | Active | Active | 170 | Active | Active | Active | Active | Active | Active | inactive | Active | Active | 30 | Active | Active | Active | Active | 290 | inactive | Activity (HUVEC [17]): 50%; Activity (Mus musculus [18]): Active; Activity (yD12 [19]): Active; Activity (yB8 [20]): Active; Activity (yA7 [21]): Active; Activity (Mus musculus [14]): Active; Activity (yA3 [15]): Active; Activity (HUVEC [22]): inactive
